Activity calls are given as the source filed them. No cut-off for these calls is given here.
How the values were obtained:
[1] = molecular target: Fatty-acid amide hydrolase 1 (Homo sapiens, UniProt O00519); test: Inhibition of recombinant FAAH transfected in HEK293T cells by SDS-PAGE using rhodamine-tagged FP probe; format: cell-based, HEK-293T
Method in brief: (§1)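 HEK293T cells were transfected with cDNA for the target hydrolase. The transfected proteome was treated with inhibitor across 0.01-100 μM, then labeled with rhodamine-tagged fluorophosphonate probe (FP-Rh). Loss of probe labeling was read to give IC50. Values are means ± standard errors of three independent experiments.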

[2] = molecular target: Platelet-activating factor acetylhydrolase (Homo sapiens, UniProt Q13093); test: Inhibition of recombinant PLA2g7 transfected in HEK293T cells by SDS-PAGE using rhodamine-tagged FP probe; format: cell-based, HEK-293T; method in brief: as §1
[3] = molecular target: Phosphatidylserine lipase ABHD16A (Homo sapiens, UniProt O95870); test: Inhibition of recombinant BAT5 transfected in HEK293T cells by SDS-PAGE using rhodamine-tagged FP probe; format: cell-based, HEK-293T; method in brief: as §1
[4] = molecular target: T1, Diacylglycerol lipase-alpha (Mus musculus) (UniProt Q6WQJ1); test: Inhibition of DAGLalpha in mouse brain assessed as >15 average spectral count at 50 uM treated for 30 mins by ABPP-MudPIT assay; format: tissue-based
T1 sequence (whole entry): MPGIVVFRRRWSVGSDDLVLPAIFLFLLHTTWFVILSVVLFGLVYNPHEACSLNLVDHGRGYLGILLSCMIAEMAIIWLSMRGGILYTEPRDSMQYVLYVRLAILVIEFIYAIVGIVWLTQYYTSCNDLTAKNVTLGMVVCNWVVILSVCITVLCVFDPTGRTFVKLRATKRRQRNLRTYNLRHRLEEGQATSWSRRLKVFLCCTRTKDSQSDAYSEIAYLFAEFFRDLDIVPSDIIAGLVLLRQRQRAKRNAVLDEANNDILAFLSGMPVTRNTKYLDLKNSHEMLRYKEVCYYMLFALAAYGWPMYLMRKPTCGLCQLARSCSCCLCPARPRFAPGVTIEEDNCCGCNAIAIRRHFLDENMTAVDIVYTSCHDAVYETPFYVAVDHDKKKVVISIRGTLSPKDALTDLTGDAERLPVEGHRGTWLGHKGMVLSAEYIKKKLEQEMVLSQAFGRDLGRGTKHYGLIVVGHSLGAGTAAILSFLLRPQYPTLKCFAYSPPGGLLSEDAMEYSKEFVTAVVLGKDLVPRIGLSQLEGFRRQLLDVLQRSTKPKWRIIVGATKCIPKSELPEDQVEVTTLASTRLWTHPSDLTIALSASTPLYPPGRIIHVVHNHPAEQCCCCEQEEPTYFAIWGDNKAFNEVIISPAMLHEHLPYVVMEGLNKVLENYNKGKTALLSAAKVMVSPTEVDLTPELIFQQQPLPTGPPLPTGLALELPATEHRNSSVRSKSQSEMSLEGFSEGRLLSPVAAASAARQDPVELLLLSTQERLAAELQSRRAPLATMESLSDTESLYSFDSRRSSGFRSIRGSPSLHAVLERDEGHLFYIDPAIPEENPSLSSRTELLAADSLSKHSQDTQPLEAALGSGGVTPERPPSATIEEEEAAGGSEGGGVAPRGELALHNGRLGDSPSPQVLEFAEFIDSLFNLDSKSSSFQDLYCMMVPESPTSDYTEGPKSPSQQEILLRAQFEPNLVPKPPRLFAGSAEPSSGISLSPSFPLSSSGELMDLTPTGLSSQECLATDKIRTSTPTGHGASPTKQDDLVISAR

[5] = molecular target: T1, Diacylglycerol lipase-alpha (Mus musculus); test: Inhibition of DAGLalpha in mouse brain assessed as >15 average spectral count at 5 uM treated for 30 mins by ABPP-MudPIT assay; format: tissue-based
[6] = molecular target: T2, Phosphatidylserine lipase ABHD16A (Mus musculus) (UniProt Q9Z1Q2); test: Inhibition of BAT5 in mouse brain at 0.01 to 100 uM treated for 30 mins by SDS-PAGE using rhodamine-tagged FP probe; format: tissue-based
T2 sequence (whole entry): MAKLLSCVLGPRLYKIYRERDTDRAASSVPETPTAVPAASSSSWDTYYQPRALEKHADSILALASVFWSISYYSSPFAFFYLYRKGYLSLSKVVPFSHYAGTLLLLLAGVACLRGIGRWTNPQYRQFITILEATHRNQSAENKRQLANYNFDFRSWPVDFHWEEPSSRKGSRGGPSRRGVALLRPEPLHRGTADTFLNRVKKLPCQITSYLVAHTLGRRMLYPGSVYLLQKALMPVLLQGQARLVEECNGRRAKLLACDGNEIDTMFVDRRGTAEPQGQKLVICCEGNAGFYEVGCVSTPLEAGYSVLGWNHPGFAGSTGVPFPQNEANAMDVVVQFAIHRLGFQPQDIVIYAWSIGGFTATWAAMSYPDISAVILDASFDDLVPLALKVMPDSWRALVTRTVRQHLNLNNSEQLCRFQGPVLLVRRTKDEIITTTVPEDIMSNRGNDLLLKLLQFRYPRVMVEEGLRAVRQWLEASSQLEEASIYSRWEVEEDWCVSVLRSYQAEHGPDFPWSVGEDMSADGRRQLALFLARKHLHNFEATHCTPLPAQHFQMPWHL
Method in brief: (§2)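 Mouse brain membrane proteome preincubated with inhibitor across 0.01-100 μM for 30 min. A rhodamine-tagged fluorophosphonate probe (FP-Rh) was then added for 60 min. Samples were resolved by SDS-PAGE, and probe labeling of each hydrolase band was read by in-gel fluorescence scanning.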

[7] = molecular target: Monoglyceride lipase (Mus musculus) (UniProt O35678); test: Inhibition of MAGL in mouse brain at 0.01 to 100 uM treated for 30 mins by SDS-PAGE using rhodamine-tagged FP probe; format: tissue-based; method in brief: as §2
[8] = molecular target: T3, Lysophosphatidylserine lipase ABHD12 (Mus musculus) (UniProt Q99LR1); test: Inhibition of ABHD12 in mouse brain at 0.01 to 100 uM treated for 30 mins by SDS-PAGE using rhodamine-tagged FP probe; format: tissue-based; method in brief: as §2
T3 sequence (whole entry): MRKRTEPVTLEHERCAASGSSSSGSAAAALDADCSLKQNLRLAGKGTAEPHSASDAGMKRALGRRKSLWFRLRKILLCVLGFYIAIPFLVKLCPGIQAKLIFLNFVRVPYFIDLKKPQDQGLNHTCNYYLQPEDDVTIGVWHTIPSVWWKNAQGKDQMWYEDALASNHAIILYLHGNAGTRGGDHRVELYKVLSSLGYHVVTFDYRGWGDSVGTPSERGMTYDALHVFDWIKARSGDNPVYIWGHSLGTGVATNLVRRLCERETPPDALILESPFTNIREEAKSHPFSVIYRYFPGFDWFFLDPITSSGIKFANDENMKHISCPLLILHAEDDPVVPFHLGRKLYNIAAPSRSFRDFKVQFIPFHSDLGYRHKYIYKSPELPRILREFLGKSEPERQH

[9] = molecular target: Acetylcholinesterase (Mus musculus) (UniProt P21836); test: Inhibition of AChE in mouse brain assessed as reduction in spectral count at 5 uM treated for 30 mins by ABPP-MudPIT assay relative to control; format: tissue-based
Method in brief: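 Mouse brain proteome was treated with inhibitor at the stated single concentration, or DMSO as control, for 30 min. FP-biotin (5 μM) was then added for 120 min, followed by avidin enrichment and LC-MS (ABPP-MudPIT). Runs were in triplicate. Only hydrolases with >15 average spectral counts in control were quantified. Blockade is the percent reduction in average spectral counts versus DMSO; >60% defined a target.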

Sequence of Platelet-activating factor acetylhydrolase (Q13093 whole entry): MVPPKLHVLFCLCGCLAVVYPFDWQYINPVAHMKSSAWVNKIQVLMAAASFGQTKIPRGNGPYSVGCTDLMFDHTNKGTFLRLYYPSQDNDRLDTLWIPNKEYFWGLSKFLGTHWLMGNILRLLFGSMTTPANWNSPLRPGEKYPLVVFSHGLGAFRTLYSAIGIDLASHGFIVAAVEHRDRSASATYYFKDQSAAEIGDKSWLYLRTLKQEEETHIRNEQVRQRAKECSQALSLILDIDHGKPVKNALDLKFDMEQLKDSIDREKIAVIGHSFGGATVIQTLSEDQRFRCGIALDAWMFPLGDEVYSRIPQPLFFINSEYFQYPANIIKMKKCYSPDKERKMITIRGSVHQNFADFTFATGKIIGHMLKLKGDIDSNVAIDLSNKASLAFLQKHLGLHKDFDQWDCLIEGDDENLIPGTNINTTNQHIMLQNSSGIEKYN
Sequence of Fatty-acid amide hydrolase 1 (O00519 whole entry): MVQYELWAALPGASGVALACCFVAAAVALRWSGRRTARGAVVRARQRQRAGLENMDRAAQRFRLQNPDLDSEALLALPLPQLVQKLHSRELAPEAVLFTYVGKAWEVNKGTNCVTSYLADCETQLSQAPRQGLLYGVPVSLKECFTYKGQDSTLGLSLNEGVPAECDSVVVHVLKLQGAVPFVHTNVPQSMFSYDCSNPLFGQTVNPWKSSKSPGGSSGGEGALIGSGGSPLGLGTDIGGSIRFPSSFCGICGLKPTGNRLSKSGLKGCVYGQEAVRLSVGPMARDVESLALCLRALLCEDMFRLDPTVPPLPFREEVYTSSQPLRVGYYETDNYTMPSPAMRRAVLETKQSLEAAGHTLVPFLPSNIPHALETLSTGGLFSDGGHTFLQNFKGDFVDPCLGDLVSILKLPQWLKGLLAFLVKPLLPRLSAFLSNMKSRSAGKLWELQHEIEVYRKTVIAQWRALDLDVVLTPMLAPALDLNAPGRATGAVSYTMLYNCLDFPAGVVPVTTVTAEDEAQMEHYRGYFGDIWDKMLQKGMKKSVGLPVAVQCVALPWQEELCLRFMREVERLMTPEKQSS
Sequence of Phosphatidylserine lipase ABHD16A (O95870 whole entry): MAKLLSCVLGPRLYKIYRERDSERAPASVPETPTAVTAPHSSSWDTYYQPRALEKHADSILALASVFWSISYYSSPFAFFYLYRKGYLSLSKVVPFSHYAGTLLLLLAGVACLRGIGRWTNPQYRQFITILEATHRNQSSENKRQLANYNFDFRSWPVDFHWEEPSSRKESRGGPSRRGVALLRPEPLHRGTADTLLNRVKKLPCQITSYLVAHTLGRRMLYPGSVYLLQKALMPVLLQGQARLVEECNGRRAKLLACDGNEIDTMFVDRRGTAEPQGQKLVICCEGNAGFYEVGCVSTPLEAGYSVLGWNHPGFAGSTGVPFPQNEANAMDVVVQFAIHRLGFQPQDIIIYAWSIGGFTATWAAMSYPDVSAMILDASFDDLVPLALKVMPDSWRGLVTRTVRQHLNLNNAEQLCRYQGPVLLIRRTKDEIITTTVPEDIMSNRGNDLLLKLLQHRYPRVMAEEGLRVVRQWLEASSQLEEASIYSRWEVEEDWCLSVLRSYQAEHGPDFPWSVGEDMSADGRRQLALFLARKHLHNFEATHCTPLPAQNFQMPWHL
Sequence of Monoglyceride lipase (Mus musculus) (O35678 whole entry): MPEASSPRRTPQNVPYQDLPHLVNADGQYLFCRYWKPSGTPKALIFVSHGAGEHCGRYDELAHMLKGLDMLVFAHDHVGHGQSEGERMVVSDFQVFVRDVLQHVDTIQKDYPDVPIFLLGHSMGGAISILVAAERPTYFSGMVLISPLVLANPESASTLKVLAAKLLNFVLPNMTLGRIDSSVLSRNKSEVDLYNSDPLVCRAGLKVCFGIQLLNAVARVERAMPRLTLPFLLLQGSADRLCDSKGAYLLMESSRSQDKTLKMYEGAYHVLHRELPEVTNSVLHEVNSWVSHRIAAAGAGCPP
Sequence of Acetylcholinesterase (Mus musculus) (P21836 whole entry): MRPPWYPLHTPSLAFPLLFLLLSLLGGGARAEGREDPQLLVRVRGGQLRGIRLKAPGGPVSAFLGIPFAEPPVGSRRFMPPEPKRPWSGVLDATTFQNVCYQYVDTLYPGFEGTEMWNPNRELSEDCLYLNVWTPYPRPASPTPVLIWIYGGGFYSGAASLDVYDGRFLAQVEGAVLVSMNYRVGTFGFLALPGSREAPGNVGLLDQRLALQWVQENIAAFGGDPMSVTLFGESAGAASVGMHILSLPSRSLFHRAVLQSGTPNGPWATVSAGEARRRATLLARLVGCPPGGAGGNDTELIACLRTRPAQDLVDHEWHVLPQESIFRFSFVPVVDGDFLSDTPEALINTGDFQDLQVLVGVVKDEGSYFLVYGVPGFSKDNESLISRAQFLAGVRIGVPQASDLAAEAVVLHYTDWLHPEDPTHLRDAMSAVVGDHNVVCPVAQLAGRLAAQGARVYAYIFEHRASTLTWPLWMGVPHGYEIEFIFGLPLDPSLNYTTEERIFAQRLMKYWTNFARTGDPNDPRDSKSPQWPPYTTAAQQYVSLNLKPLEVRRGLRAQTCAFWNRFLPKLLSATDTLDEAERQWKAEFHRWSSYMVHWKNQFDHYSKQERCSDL

O=C(NCCCCCCNC(=O)ON=C1CCCCC1)ON=C1CCCCC1
IC50 [1]: 70 µM
IC50 [2]: 11 µM
IC50 [3]: 23 µM
Activity [4]: inactive
Activity [5]: inactive
Activity [6]: Active
Activity [7]: Active
Activity [8]: Active
inhibition [9]: > 60%

CCCCCCCCCCC[C@@H](C[C@@H]1OC(=O)[C@H]1CCCCCC)OC(=O)[C@H](CC(C)C)NC=O [ORLISTAT]
IC50 [1]: > 100 µM
IC50 [2]: 0.05 µM
IC50 [3]: 0.03 µM
Activity [4]: inactive
Activity [5]: inactive
Activity [6]: Active
Activity [7]: Active
Activity [8]: Active

Reference: ChEMBL document CHEMBL1151781, “Selectivity of inhibitors of endocannabinoid biosynthesis evaluated by activity-based protein profiling” (Bioorg Med Chem Lett, 2008)
